Here are results for one compound from article PMC9890135 (Molecular Cancer Therapeutics, 2022).

For data set [1] the following is noted: rats; cited from earlier work.
In a further data set the target is T1, MER (Homo sapiens, UniProt Q12866).
T1 sequence (Q12866 21-999): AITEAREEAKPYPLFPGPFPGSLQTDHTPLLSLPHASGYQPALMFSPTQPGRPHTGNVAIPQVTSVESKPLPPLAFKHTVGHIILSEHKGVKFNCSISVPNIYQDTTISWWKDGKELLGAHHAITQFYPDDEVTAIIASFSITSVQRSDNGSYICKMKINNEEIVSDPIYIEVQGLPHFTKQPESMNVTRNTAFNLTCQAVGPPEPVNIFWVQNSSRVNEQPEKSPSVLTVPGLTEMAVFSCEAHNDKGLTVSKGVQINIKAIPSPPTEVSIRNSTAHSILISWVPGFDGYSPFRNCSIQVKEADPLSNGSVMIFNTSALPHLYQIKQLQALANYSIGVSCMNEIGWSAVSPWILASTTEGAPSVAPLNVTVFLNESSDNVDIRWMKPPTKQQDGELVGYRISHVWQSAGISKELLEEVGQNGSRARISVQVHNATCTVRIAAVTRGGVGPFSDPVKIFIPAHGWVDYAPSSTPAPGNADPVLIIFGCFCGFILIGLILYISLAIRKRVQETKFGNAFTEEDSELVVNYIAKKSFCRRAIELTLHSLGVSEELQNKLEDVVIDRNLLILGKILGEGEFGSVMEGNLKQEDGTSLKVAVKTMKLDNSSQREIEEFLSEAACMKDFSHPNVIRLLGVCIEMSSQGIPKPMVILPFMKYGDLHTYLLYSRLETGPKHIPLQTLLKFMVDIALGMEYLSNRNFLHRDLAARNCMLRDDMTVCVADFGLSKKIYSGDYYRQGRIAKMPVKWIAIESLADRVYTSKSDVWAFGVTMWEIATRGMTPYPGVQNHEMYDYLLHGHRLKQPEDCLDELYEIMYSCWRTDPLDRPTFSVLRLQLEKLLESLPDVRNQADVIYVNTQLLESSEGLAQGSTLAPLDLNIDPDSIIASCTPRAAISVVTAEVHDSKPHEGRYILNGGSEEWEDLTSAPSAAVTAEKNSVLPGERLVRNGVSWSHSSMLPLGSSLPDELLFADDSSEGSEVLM
The data set can be described thus: Inhibition of receptor phosphorylation, ELISA, MERTK-transfected 293A cells. It counts as cell-based.

In data set [2] the target is VEGFR2 (Homo sapiens, UniProt P35968). Nature of the data set: Inhibition of receptor phosphorylation, ELISA, HUVEC/VEGF165. The following applies: Cellular IC50 ± SD, VEGFR2 autophosphorylation, serum-free. It counts as cell-based. In general terms: An ELISA detects its analyte on a solid surface through an enzyme-linked reagent.
VEGFR2 (Homo sapiens, UniProt P35968), sequence (P35968 20-1356): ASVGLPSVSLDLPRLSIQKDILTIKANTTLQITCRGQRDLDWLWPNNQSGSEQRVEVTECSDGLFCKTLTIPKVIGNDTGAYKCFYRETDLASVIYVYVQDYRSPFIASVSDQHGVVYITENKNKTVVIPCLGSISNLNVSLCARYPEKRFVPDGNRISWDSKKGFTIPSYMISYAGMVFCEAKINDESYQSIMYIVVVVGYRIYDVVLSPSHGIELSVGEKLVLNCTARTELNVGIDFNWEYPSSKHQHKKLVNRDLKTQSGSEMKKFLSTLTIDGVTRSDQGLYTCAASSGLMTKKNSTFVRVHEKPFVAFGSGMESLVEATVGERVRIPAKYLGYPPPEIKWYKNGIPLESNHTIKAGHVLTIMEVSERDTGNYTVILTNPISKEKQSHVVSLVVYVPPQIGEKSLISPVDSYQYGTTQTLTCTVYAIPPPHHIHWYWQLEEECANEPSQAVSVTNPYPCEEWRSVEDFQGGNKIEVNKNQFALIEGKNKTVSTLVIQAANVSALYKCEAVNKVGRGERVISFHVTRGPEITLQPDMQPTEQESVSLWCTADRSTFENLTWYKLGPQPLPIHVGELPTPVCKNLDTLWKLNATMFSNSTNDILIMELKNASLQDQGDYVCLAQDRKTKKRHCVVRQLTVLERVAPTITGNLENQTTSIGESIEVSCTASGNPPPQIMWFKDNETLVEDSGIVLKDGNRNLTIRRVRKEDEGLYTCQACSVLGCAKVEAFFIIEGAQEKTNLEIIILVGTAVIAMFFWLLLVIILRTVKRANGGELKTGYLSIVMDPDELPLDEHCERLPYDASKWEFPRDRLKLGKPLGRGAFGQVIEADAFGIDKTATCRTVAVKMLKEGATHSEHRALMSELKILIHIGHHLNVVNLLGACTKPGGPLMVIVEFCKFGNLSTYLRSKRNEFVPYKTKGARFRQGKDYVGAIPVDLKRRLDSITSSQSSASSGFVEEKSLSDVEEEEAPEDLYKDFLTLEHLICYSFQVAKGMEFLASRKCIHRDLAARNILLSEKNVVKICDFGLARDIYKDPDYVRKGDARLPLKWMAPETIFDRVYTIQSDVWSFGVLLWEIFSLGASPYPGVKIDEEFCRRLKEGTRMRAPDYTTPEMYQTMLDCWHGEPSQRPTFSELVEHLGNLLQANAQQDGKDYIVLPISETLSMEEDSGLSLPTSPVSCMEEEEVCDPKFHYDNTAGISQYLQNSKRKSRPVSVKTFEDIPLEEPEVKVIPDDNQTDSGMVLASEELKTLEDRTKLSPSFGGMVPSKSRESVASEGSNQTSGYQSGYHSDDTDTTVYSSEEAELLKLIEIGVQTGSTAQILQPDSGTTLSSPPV
The subject of data set [3] is human xenograft murine models. The data set can be described thus: Murine xenograft models overall. It counts as in vivo, mice. The following applies: after 14 days of daily 10 mg/kg treatments. The essentials: (§1)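 Human tumour cells inoculated into the rear flank. Mice randomised at mean volumes of ~200 mm3 (Hs 746T), ~120 mm3 (MDA-MB-231), ~100 mm3 (NCI-H441) or ~90 mm3 (SNU-5). Oral gavage once daily with test compound or vehicle. Tumour volume and body weight measured at least twice weekly. […], using mean volumes at extraction and dosing start.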

The target of another data set is MET (Homo sapiens, UniProt P08581, DEL964-1010). The data set can be described thus: MET phosphorylation in Hs 746T tumors in vivo. Also noted: species or system mice. To be noted: Hs 746T model; single dose of 100 mg/kg.
Data set [4] in a line: Plasma protein binding, rapid equilibrium dialysis. It counts as in vitro ADME. To be noted: mouse. The essentials: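 Rapid equilibrium dialysis against PBS at 10 μmol/L test compound, 16 h incubation, in triplicate.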
Background: In equilibrium dialysis only unbound substance equilibrates across the membrane.

For the next data set, the system named is CT26 tumors. Nature of the data set: CT26 syngeneic colorectal cancer survival model. The data set is classed as in vivo, mice. The following applies: XL092 30 mg/kg orally once a day, anti-PD-1 10 mg/kg every 3–4 days i.p. The gist of the method: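 CT26 syngeneic mice randomised at ~90 mm3. Treatment: oral test compound 30 mg/kg once daily for 34 days, with or without anti-PD-1 antibody (10 mg/kg i.p. every 3–4 days for 5 weeks, diluted in sterile PBS), or vehicle. Animals sacrificed at tumour volume 2,500 mm3; survival analysed by Kaplan–Meier.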

The next data set deals with T2, AXL (Homo sapiens, UniProt P30530).
T2 sequence (P30530 26-894): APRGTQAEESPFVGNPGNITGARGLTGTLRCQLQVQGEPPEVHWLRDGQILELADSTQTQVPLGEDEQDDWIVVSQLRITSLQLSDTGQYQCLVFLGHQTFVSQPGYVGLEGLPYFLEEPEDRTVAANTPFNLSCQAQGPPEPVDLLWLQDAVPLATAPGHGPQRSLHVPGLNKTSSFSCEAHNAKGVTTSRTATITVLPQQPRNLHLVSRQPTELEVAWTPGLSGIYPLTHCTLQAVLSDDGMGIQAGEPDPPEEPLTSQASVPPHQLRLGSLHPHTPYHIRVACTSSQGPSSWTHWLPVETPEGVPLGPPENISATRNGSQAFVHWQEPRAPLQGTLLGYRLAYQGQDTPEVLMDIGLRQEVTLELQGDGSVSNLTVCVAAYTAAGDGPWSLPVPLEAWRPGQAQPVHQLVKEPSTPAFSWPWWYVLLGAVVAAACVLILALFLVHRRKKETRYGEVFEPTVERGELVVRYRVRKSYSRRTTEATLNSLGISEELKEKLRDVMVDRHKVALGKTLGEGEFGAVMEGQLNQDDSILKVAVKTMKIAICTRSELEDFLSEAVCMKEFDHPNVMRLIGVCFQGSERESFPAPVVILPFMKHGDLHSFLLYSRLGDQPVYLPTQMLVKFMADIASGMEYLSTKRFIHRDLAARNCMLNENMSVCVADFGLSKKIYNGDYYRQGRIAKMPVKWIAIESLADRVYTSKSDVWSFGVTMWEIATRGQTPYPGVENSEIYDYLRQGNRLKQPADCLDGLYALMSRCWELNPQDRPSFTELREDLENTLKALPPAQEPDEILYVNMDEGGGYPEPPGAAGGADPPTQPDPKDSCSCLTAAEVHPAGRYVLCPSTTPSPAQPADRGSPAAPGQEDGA
Nature of the data set: Inhibition of receptor phosphorylation, ELISA, A-172 cells/GAS6. It counts as cell-based.

The target in data set [5] is VEGFR2 (Mus musculus, UniProt P35918). It counts as in vivo, mice. The following applies: lung. The gist of the method:
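Hs 746T tumour-bearing mice received single oral doses (30 or 100 mg/kg; n = 5 pooled) or vehicle (n = 6 pooled). Then hVEGF (10 μg i.v.) 3.5 h later, 30 min before sacrifice. Lung homogenate immunoprecipitated overnight with anti-VEGFR2 on Protein A magnetic beads; Western for phospho- and total VEGFR2, infrared imaging. 100 mg/kg group also sampled every 12 h to 48 h.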

The test system of the next data set is MDA-MB-231 tumors. The data set can be described thus: MDA-MB-231 xenograft tumor growth. It counts as in vivo, mice. To be noted: 14 days, oral. The essentials:
as §1

In general, IC50 refers to the midpoint of a concentration-inhibition curve. A lower IC50 goes with greater potency in that assay. As usually defined, the fraction unbound is free concentration divided by total concentration. Higher therefore signals weak binding.

Some results are limits rather than exact numbers.

VEGFR2 (Mus musculus, UniProt P35918), sequence (P35918 20-1345): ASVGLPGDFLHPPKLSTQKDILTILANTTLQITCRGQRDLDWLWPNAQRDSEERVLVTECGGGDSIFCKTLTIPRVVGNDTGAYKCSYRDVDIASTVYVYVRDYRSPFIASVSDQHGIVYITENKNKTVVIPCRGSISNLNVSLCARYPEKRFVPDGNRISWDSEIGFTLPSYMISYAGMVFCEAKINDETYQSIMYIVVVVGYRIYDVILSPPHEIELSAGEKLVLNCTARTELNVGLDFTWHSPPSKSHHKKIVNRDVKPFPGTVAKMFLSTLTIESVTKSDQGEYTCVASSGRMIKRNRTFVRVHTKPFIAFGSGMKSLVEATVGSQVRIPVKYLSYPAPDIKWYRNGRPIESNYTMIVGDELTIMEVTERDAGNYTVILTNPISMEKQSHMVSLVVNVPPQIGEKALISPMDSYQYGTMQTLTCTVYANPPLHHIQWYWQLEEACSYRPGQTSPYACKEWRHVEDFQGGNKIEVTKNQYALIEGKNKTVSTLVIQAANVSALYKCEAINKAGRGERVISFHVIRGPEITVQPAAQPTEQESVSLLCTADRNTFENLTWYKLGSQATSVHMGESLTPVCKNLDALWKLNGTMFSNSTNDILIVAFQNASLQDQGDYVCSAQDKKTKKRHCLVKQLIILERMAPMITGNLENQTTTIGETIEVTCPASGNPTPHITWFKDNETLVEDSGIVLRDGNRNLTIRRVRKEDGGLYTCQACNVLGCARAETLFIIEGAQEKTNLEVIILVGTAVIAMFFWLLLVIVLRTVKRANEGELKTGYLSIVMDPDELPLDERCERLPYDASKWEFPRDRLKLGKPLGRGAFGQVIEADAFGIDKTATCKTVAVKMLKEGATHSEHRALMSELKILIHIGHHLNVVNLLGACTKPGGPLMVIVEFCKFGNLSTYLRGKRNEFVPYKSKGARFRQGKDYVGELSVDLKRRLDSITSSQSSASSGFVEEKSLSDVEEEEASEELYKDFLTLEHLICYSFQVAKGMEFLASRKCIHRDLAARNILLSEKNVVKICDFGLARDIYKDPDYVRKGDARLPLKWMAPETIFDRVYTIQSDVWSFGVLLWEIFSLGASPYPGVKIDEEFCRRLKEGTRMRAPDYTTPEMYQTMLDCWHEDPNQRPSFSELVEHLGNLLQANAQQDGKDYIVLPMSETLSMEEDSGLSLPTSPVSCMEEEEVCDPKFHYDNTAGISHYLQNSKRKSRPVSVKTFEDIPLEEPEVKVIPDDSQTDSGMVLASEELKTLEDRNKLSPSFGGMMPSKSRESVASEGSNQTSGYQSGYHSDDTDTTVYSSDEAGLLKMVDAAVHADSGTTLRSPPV

For `CNC(=O)c1cc2c(Oc3ccc(NC(=O)C4(C(=O)Nc5ccc(F)cc5)CC4)cc3)ccnc2cc1OC` [XL092], in data set [1], the half-life entry is given as “approximately 7 hours”. The IC50 against MER was 6.01 ± 1.56 nM; at VEGFR2 [2], 1.57 ± 1.52 nM; at AXL, 3.89 ± 1.61 nM. The “TGI (summary over several models)” value in data set [3] was not below 70%. On MET, the “duration of inhibition of MET phosphorylation” value is “approximately 24 hours”. The free fraction (fraction unbound) at 16 h, 10 μmol/L in data set [4] was 0.003. In the data set on CT26 tumors, the “survival to the end of the 34-day dosing regimen” value is 20%. In addition, the “duration of inhibition of VEGFR2 phosphorylation” value on VEGFR2 [5] (Hs 746T model, single dose of 100 mg/kg) was “approximately 24 hours”. Also, the “pVEGFR2 Inhibition, %” value at VEGFR2 [5] (Hs 746T tumor-bearing mice, 30 mg/kg single bolus, 4 hours after treatment) is on record as “complete abolishment”. Moreover, the Tumor growth inhibition in the data set with MDA-MB-231 tumors (3 mg/kg/day) was 73.6%; with MDA-MB-231 tumors (10 mg/kg/day) it was 78.6%.
